Assay results reported in ChEMBL document CHEMBL3352416, “Discovery of carbohybrid-based 2-aminopyrimidine analogues as a new class of rapid-acting antimalarial agents using image-based cytological profiling assay” (J Med Chem, 2014).
Activity calls are given as the source filed them. The calls are words filed in the database; no cut-off is given here.

Tests used:
[1] = tested on: Plasmodium falciparum; assay: Antimalarial activity against Plasmodium falciparum HB3 by automated image mining based cytological profiling assay; type: functional
Procedure, shortened: (§1)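 Parasite cultures in 384-well format, read by automated imaging. Infected erythrocytes detected by DAPI nuclear staining against WGA-AlexaFluor 488 host-cell stain, and viability by Mitotracker Red CMXRos. Total culture parasitaemia quantified. EC50 given as mean±SD of two independent experiments, each in duplicate.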

[2] = tested on: Plasmodium chabaudi; assay: Antimalarial activity against Plasmodium chabaudi infected in BALB/c mouse assessed as reduction in parasitaemia level treated intraperitoneally on day 1 to day 3 post-infection measured on day 4 post-infection by Giemsa staining based light microscopy; type: functional
Procedure, shortened: (§2)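 Groups of five BALB/c mice infected i.p. with 2 × 10^7 P. chabaudi-parasitized erythrocytes. Day 1 pre-treatment parasitaemia read from tail-blood thin smears, then i.p. dosing at 0.03, 0.3, 3, 10 or 30 mg/kg, repeated for two more days. Day 4 parasitaemia scored by light microscopy of Giemsa-stained thin smears; dose-response evaluated by probit analysis.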

[3] = tested on: Plasmodium falciparum; assay: Antimalarial activity against Plasmodium falciparum W2 by automated image mining based cytological profiling assay; type: functional, organism-based; procedure, shortened: as §1
[4] = tested on: Plasmodium chabaudi; assay: Antimalarial activity against Plasmodium chabaudi infected in BALB/c mouse assessed as reduction in accumulation of ring-stage parasites level at 3 to 30 mg/kg, ip treated on day 1 to day 3 post-infection measured on day 4 post-infection by Giemsa staining based light microscopy; type: functional, organism-based; procedure, shortened: as §2
[5] = tested on: Plasmodium chabaudi; assay: Antimalarial activity against Plasmodium chabaudi infected in BALB/c mouse assessed as reduction in blood parasitaemia level at 3 to 30 mg/kg, ip treated on day 1 to day 3 post-infection measured on day 4 post-infection by Giemsa staining based light microscopy; type: functional, organism-based; procedure, shortened: as §2
[6] = tested on: Plasmodium falciparum; assay: Antimalarial activity against tightly synchronized Plasmodium falciparum K1 assessed as parasite stage accumulation index at early ring stages at 10 uM treated at 6 to 30 hrs post-invasion by automated image mining based cytological profiling assay; type: functional, organism-based
[7] = tested on: Plasmodium falciparum; assay: Antimalarial activity against tightly synchronized Plasmodium falciparum K1 assessed as parasite stage accumulation index at late ring stages at 10 uM treated at 6 to 30 hrs post-invasion by automated image mining based cytological profiling assay; type: functional, organism-based
[8] = Stability in human liver microsomes assessed as remaining compound level at 1 uM incubated for 5 mins in presence of NADPH measured after 30 mins by LC/MS/MS method; type: ADME; conditions: read-out: Stability
Procedure, shortened: (§3)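 Percent parent compound remaining after 30 min incubation with liver microsomes; n = 3.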

[9] = Half life in Sprague-Dawley rat at 5 mg/kg, ip; type: ADME, organism-based; design: dose 5 mg/kg, route intraperitoneal; conditions: in vivo
[10] = Cmax in Sprague-Dawley rat at 5 mg/kg, ip; type: ADME, organism-based; design: dose 5 mg/kg, route intraperitoneal; conditions: in vivo
[11] = Half life in Sprague-Dawley rat at 1 mg/kg, ip; type: ADME, organism-based; design: dose 1 mg/kg, route intraperitoneal; conditions: in vivo
[12] = Cmax in Sprague-Dawley rat at 1 mg/kg, ip; type: ADME, organism-based; design: dose 1 mg/kg, route intraperitoneal; conditions: in vivo
[13] = AUC in Sprague-Dawley rat at 1 mg/kg, ip; type: ADME, organism-based; design: dose 1 mg/kg, route intraperitoneal; conditions: plasma
[14] = tested on: Plasmodium falciparum; assay: Antimalarial activity against tightly synchronized Plasmodium falciparum K1 assessed as parasite stage accumulation index at schizonts stages at 10 uM treated at 6 to 30 hrs post-invasion by automated image mining based cytological profiling assay; type: functional, organism-based
[15] = Stability in mouse liver microsomes assessed as remaining compound level at 1 uM incubated for 5 mins in presence of NADPH measured after 30 mins by LC/MS/MS method; type: ADME; conditions: read-out: Stability; procedure, shortened: as §3
[16] = AUC in Sprague-Dawley rat at 5 mg/kg, ip; type: ADME, organism-based; design: dose 5 mg/kg, route intraperitoneal; conditions: plasma
[17] = tested on: Plasmodium falciparum; assay: Antimalarial activity against Plasmodium falciparum K1 by automated image mining based cytological profiling assay; type: functional, organism-based; procedure, shortened: as §1
[18] = Selectivity index, ratio of CC50 for human HepG2 cells to EC50 for Plasmodium falciparum; type: toxicity, cell-based; conditions: read-out: Ratio CC50/EC50
Procedure, shortened: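 Ratio of HepG2 CC50 (resazurin assay) to the highest EC50 among P. falciparum K1, HB3 and W2. Parasite EC50 values are means of two independent experiments, each run in duplicate.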

[19] = Tmax in Sprague-Dawley rat at 1 mg/kg, ip; type: ADME, organism-based; design: dose 1 mg/kg, route intraperitoneal; conditions: in vivo
[20] = tested on: Plasmodium falciparum; assay: Antimalarial activity against tightly synchronized Plasmodium falciparum K1 assessed as parasite stage accumulation index at trophozoites stages at 10 uM treated at 6 to 30 hrs post-invasion by automated image mining based cytological profiling assay; type: functional, organism-based
[21] = Tmax in Sprague-Dawley rat at 5 mg/kg, ip; type: ADME, organism-based; design: dose 5 mg/kg, route intraperitoneal; conditions: in vivo

EC50 [1]: 104 nM
EC50 [3]: 104 nM
remaining at 30 min, 1 µM [8]: 88.1%
half-life [9]: 636 min
Cmax [10]: 12900 ng/mL
half-life [11]: 618 min
Cmax [12]: 1800 ng/mL
AUC [13]: 9790 ng·h/mL
remaining at 0.5 h, 1 µM [15]: 88.6%
AUC [16]: 41300 ng·h/mL
EC50 [17]: 116 nM
Tmax [19]: 1 h
Tmax [21]: 1 h
SMILES: COc1ccc(CO[C@H]([C@H](OCc2ccc(OC)cc2)c2cnc(N(C)C)nc2)[C@@H](COC(c2ccccc2)(c2ccccc2)c2ccccc2)OS(C)(=O)=O)cc1
inhibition [2]: Dose dependent effect
ED50 ([2]; ip): 0.32 mg/kg
inhibition [4]: Active
inhibition [5]: Active
Activity [6]: Active
Activity [7]: Active
Activity [14]: Active
selectivity ratio [18]: > 680
Activity [20]: Active
